From ChEMBL document CHEMBL4610098, “Isolation and Synthesis of Veranamine, an Antidepressant Lead from the Marine Sponge Verongula rigida” (J Nat Prod, 2020)
Active and inactive are the calls of the source.

Tests used:
Mus musculus = assay: Antidepressant activity in Swiss Webster (Harlan) mouse assessed as decrease in immobility time at 20 mg/kg, ip after 30 mins by forced swim test; type: functional, organism-based
Summary of the method: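 Mice housed five per cage on 12 h light/dark cycle, randomized (n = 6–10/group), given i.p. dose in saline, 10% ethanol or 10% ethanol/1% DMSO vehicle; desipramine 20 mg/kg as reference. Directly after 30 min locomotor session, each mouse placed in water-filled cylinder (8 cm depth, 25 °C), videotaped 6 min; immobility over final 4 min timed by three observers, averaged.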

[1] = Effect on locomotor activity in Swiss Webster (Harlan) mouse at 20 mg/kg, ip after 30 mins by automated activity monitoring system based assay; type: ADME, organism-based; details: in vivo, 0.5 h
Summary of the method: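 Mice in groups of five, 12 h light/dark, randomized (n = 6–10/group), dosed i.p. in saline, 10% ethanol or 10% ethanol/1% DMSO vehicle, desipramine 20 mg/kg reference. Each mouse put in Plexiglas enclosure right after injection; photobeam interruptions recorded for 30 min, with counts from the last 10 min quantified and analyzed.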

[2] = target: Alpha-1A adrenergic receptor (Homo sapiens, UniProt P35348); assay: Binding affinity to adrenoceptor alpha 1A (unknown origin)
[3] = target: Alpha-1B adrenergic receptor (Homo sapiens, UniProt P35368); assay: Binding affinity to adrenoceptor alpha 1B (unknown origin)
[4] = target: Alpha-2A adrenergic receptor (Homo sapiens, UniProt P08913); assay: Binding affinity to adrenoceptor alpha 2A (unknown origin)
[5] = target: Alpha-2B adrenergic receptor (Homo sapiens, UniProt P18089); assay: Binding affinity to adrenoceptor alpha 2B (unknown origin)
[6] = target: Alpha-2C adrenergic receptor (Homo sapiens, UniProt P18825); assay: Binding affinity to adrenoceptor alpha 2C (unknown origin)
[7] = target: Beta-1 adrenergic receptor (Homo sapiens, UniProt P08588); assay: Binding affinity to beta1 adrenoceptor (unknown origin)
Beta-1 adrenergic receptor, sequence (P08588 whole entry): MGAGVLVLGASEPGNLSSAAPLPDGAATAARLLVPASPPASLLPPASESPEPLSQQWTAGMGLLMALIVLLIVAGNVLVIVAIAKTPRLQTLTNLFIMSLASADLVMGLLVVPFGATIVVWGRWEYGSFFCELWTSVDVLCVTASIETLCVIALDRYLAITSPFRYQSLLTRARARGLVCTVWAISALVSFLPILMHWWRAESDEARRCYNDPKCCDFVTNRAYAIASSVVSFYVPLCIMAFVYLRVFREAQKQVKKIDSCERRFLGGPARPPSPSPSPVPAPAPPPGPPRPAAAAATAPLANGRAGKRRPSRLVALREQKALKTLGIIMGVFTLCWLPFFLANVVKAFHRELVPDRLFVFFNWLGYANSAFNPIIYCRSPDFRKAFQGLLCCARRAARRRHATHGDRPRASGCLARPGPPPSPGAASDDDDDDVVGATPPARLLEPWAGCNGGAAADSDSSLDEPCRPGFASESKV

D(1A) dopamine receptor = D(1A) dopamine receptor (Homo sapiens, UniProt P21728); assay: Binding affinity to dopamine D1 receptor (unknown origin)
D(1A) dopamine receptor, sequence (P21728 whole entry): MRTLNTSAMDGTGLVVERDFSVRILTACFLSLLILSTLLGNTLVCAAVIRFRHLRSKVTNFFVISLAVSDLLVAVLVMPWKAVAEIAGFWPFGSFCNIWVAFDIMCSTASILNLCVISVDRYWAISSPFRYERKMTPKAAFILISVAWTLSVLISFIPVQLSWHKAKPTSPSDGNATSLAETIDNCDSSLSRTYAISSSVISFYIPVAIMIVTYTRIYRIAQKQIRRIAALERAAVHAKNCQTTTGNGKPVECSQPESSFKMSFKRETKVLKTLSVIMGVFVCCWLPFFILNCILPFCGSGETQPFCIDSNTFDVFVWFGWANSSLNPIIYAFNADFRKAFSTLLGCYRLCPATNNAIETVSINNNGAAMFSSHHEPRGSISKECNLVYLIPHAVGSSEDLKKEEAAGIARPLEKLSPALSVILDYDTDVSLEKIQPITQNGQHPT

D(2) dopamine receptor = D(2) dopamine receptor (Homo sapiens, UniProt P14416); assay: Binding affinity to dopamine D2 receptor (unknown origin)
D(3) dopamine receptor = D(3) dopamine receptor (Homo sapiens, UniProt P35462); assay: Binding affinity to dopamine D3 receptor (unknown origin)
D(3) dopamine receptor, sequence (P35462 whole entry): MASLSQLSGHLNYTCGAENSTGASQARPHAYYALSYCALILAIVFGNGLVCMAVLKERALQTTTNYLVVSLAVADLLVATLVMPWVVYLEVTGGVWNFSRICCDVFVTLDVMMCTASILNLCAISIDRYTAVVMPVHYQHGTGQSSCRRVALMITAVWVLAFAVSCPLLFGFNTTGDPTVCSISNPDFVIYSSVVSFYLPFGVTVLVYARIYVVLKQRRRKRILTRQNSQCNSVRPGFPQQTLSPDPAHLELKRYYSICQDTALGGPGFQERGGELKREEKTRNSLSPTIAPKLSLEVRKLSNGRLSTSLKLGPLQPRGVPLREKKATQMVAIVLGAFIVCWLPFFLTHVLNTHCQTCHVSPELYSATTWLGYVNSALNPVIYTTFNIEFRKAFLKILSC

D(4) dopamine receptor = D(4) dopamine receptor (Homo sapiens, UniProt P21917); assay: Binding affinity to dopamine D4 receptor (unknown origin)
D(1B) dopamine receptor = D(1B) dopamine receptor (Homo sapiens, UniProt P21918); assay: Binding affinity to dopamine D5 receptor (unknown origin)
Histamine H1 receptor = Histamine H1 receptor (Homo sapiens, UniProt P35367); assay: Binding affinity to histamine H1 receptor (unknown origin)
Histamine H2 receptor = Histamine H2 receptor (Homo sapiens, UniProt P25021); assay: Binding affinity to histamine H2 receptor (unknown origin)
Histamine H3 receptor = Histamine H3 receptor (Homo sapiens, UniProt Q9Y5N1); assay: Binding affinity to histamine H3 receptor (unknown origin)
Histamine H3 receptor, sequence (Q9Y5N1 whole entry): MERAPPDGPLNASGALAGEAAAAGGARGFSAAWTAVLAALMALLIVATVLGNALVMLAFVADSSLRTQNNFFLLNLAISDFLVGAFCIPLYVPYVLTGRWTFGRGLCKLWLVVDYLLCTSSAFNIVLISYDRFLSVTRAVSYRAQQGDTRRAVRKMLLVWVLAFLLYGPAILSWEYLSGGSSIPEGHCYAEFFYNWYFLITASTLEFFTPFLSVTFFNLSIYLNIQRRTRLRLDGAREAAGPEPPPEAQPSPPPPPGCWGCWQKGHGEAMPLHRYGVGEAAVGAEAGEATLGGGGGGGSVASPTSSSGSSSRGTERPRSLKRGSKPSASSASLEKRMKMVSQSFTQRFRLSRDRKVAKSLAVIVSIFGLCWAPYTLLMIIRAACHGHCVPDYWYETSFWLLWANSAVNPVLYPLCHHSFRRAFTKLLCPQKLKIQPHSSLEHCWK

Histamine H4 receptor = Histamine H4 receptor (Homo sapiens, UniProt Q9H3N8); assay: Binding affinity to histamine H4 receptor (unknown origin)
[8] = target: Muscarinic acetylcholine receptor M1 (Homo sapiens, UniProt P11229); assay: Binding affinity to muscarinic acetylcholine receptor M1 (unknown origin)
[9] = target: Muscarinic acetylcholine receptor M2 (Homo sapiens, UniProt P08172); assay: Binding affinity to muscarinic acetylcholine receptor M2 (unknown origin)
[10] = target: Muscarinic acetylcholine receptor M3 (Homo sapiens, UniProt P20309); assay: Binding affinity to muscarinic acetylcholine receptor M3 (unknown origin)
Muscarinic acetylcholine receptor M3, sequence (P20309 whole entry): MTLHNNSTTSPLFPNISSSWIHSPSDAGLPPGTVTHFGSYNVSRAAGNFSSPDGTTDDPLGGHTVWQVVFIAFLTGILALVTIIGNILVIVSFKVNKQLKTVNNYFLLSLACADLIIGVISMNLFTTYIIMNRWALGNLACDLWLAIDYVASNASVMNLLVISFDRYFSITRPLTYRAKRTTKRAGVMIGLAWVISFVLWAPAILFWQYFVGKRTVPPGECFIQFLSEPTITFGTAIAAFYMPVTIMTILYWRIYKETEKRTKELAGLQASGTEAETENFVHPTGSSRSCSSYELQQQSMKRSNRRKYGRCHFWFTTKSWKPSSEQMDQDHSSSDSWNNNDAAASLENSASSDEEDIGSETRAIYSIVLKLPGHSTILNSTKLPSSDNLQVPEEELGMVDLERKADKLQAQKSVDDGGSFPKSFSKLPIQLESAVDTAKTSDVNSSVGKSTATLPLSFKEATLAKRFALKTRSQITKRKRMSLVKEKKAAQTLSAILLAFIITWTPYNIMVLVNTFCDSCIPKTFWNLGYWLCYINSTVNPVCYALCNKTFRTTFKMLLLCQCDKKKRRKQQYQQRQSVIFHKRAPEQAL

[11] = target: Muscarinic acetylcholine receptor M4 (Homo sapiens, UniProt P08173); assay: Binding affinity to muscarinic acetylcholine receptor M4 (unknown origin)
Muscarinic acetylcholine receptor M4, sequence (P08173 whole entry): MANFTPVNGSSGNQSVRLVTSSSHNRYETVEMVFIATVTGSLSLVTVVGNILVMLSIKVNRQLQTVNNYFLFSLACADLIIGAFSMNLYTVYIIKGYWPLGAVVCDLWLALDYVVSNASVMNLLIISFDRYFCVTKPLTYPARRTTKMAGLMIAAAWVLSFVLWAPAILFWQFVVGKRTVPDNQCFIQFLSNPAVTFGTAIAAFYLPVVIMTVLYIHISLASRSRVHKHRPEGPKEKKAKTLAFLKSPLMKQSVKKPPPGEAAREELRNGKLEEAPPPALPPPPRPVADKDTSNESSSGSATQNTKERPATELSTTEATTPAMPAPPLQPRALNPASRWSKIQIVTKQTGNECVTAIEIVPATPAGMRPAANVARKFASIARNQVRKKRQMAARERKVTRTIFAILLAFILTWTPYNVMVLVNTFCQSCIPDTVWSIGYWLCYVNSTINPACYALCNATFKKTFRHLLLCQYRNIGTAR

[12] = target: Muscarinic acetylcholine receptor M5 (Homo sapiens, UniProt P08912); assay: Binding affinity to muscarinic acetylcholine receptor M5 (unknown origin)
[13] = target: Sodium-dependent serotonin transporter (Homo sapiens, UniProt P31645); assay: Binding affinity to SERT (unknown origin)
[14] = target: Sodium-dependent noradrenaline transporter (Homo sapiens, UniProt P23975); assay: Binding affinity to NET (unknown origin)
[15] = target: Sodium-dependent dopamine transporter (Homo sapiens, UniProt Q01959); assay: Binding affinity to DAT (unknown origin)
Mu-type opioid receptor = Mu-type opioid receptor (Homo sapiens, UniProt P35372); assay: Binding affinity to MOR (unknown origin)
[16] = target: Delta-type opioid receptor (Homo sapiens, UniProt P41143); assay: Binding affinity to DOR (unknown origin)
[17] = target: Kappa-type opioid receptor (Homo sapiens, UniProt P41145); assay: Binding affinity to KOR (unknown origin)
[18] = target: 5-hydroxytryptamine receptor 1A (Homo sapiens, UniProt P08908); assay: Binding affinity to 5HT1A receptor (unknown origin)
[19] = target: 5-hydroxytryptamine receptor 1B (Homo sapiens, UniProt P28222); assay: Binding affinity to 5HT1B receptor (unknown origin)
[20] = target: 5-hydroxytryptamine receptor 1D (Homo sapiens, UniProt P28221); assay: Binding affinity to 5HT1D receptor (unknown origin)
[21] = target: 5-hydroxytryptamine receptor 1E (Homo sapiens, UniProt P28566); assay: Binding affinity to 5HT1E receptor (unknown origin)
5-hydroxytryptamine receptor 1E, sequence (P28566 whole entry): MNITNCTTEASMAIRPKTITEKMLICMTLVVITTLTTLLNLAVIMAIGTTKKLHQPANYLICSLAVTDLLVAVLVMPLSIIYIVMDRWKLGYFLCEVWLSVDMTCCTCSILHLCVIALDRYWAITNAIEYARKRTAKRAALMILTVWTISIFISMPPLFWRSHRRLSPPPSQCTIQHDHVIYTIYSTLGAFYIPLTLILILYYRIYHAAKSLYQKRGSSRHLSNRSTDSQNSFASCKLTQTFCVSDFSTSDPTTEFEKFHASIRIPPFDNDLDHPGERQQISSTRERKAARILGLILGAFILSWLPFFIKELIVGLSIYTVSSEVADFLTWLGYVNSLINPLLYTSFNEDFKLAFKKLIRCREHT

[22] = target: 5-hydroxytryptamine receptor 2A (Homo sapiens, UniProt P28223); assay: Binding affinity to 5HT2A receptor (unknown origin)
5-hydroxytryptamine receptor 2A, sequence (P28223 whole entry): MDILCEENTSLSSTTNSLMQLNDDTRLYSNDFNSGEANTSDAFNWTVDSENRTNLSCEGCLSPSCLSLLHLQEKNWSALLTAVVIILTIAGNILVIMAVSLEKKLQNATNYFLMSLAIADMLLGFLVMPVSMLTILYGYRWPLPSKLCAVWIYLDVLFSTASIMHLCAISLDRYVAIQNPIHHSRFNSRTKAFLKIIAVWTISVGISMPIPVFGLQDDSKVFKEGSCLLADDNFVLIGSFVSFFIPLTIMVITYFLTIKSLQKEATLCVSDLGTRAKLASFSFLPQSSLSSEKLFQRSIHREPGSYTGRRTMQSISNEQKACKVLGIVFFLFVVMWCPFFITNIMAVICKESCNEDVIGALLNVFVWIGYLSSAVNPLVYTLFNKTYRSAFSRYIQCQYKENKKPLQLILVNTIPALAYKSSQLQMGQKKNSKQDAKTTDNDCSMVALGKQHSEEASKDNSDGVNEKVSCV

[23] = target: 5-hydroxytryptamine receptor 2B (Homo sapiens, UniProt P41595); assay: Binding affinity to 5HT2B receptor (unknown origin)
[24] = target: 5-hydroxytryptamine receptor 2C (Homo sapiens, UniProt P28335); assay: Binding affinity to 5HT2C receptor (unknown origin)
5-hydroxytryptamine receptor 2C, sequence (P28335 whole entry): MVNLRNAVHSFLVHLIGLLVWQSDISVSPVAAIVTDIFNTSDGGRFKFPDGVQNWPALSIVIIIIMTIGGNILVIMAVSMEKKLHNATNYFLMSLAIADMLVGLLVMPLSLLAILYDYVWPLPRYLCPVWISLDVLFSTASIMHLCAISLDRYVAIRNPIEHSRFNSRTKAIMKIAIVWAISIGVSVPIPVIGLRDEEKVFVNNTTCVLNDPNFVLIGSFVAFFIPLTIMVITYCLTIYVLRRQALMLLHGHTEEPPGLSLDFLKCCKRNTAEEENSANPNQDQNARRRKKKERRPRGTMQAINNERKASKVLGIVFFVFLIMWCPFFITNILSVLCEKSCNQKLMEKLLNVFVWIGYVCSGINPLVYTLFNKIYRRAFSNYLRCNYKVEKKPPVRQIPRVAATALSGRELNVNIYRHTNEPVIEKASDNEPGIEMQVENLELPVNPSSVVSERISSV

[25] = target: 5-hydroxytryptamine receptor 3A (Homo sapiens, UniProt P46098); assay: Binding affinity to 5HT3 receptor (unknown origin)
[26] = target: 5-hydroxytryptamine receptor 5A (Homo sapiens, UniProt P47898); assay: Binding affinity to 5HT5A receptor (unknown origin)
[27] = target: 5-hydroxytryptamine receptor 6 (Homo sapiens, UniProt P50406); assay: Binding affinity to 5HT6 receptor (unknown origin)
[28] = target: T1, 5-hydroxytryptamine receptor 7 (Homo sapiens, UniProt P34969); assay: Binding affinity to 5HT7 receptor (unknown origin)
T1 sequence (P34969 whole entry): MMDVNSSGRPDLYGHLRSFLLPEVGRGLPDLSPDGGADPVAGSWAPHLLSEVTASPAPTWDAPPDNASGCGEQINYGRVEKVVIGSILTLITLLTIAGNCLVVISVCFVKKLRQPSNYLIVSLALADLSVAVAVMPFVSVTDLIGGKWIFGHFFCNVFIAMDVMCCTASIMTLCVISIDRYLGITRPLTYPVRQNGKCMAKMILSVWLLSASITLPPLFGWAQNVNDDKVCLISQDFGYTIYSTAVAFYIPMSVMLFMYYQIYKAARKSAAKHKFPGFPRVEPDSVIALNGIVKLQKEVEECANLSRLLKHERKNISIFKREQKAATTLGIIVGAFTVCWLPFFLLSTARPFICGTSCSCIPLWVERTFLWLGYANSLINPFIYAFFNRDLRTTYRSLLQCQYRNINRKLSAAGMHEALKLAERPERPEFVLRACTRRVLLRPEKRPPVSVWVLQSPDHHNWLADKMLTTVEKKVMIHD

[29] = target: T1, 5-hydroxytryptamine receptor 7; assay: Binding affinity to 5HT7A receptor (unknown origin)
[30] = target: Sigma non-opioid intracellular receptor 1 (Homo sapiens, UniProt Q99720); assay: Binding affinity to sigma1 receptor (unknown origin)
[31] = target: Sigma intracellular receptor 2 (Homo sapiens, UniProt Q5BJF2); assay: Binding affinity to sigma2 receptor (unknown origin)
Sigma intracellular receptor 2, sequence (Q5BJF2 whole entry): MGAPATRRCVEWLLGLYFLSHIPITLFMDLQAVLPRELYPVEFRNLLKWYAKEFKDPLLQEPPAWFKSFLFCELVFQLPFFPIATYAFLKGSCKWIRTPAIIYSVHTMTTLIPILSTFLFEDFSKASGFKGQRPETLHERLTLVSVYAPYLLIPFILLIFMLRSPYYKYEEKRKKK

CNCCCN1c2ccccc2CCc2ccccc21
active: Activity (Mus musculus)

Cc1nccc2c1C(C)(C)Nc1cc(Br)ccc1-2
active: Activity (Mus musculus)
> 10 µM: Ki [2] | Ki [3] | Ki [4] | Ki [5] | Ki [6] | Ki [7] | Ki (D(1A) dopamine receptor) | Ki (D(2) dopamine receptor) | Ki (D(3) dopamine receptor) | Ki (D(4) dopamine receptor) | Ki (D(1B) dopamine receptor) | Ki (Histamine H1 receptor) | Ki (Histamine H2 receptor) | Ki (Histamine H3 receptor) | Ki (Histamine H4 receptor) | Ki [8] | Ki [9] | Ki [10] | Ki [11] | Ki [12] | Ki [13] | Ki [14] | Ki [15] | Ki (Mu-type opioid receptor) | Ki [16] | Ki [17] | Ki [18] | Ki [19] | Ki [20] | Ki [21] | Ki [22] | Ki [24] | Ki [25] | Ki [26] | Ki [27] | Ki [28] | Ki [29] | Ki [31]
Non-Toxic: Activity [1]
0.39 µM: Ki [23]
0.56 µM: Ki [30]
